Test results as given in ChEMBL document CHEMBL1148410, “Antitumor agents. 3. Design, synthesis, and biological evaluation of new pyridoisoquinolindione and dihydrothienoquinolindione derivatives with potent cytotoxic activity” (J Med Chem, 2004).
pIC50: −log10 of the molar value. *1 amine or outer side, *2 acyl side, *3 side chain or, on linkers, in order; H or OH if unused. Where a SMILES comes first, the peptide text is derived from it. Bridges are numbered along the chain shown (N, C = ends). Roman numbers before positions name the chains, in order. [ ]: non-standard residue; d: D form. Actinocin(1to9) = Cc1c2oc3c(C)ccc(C(=O)[*:2])c3nc-2c(C(=O)[*:1])c(N)c1=O; NMeV = CN[C@H](C(=O)O)C(C)C; Sar = CNCC(=O)O

What was measured:
SK-MES-1 = test: Concentration required to reduce proliferation of human lung squamous carcinoma (SKMES-1) cell line by 50% as determined by the MTT method; assay type: functional, cell-based
Summary of the method: (§1)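 Solid-tumour-derived cells (and fibroblasts) were seeded in exponential growth at 5×10^4 cells/mL and allowed to adhere for 16 h before serial drug dilutions were added (DMSO stock 200 μM, diluted in medium). MTT viability was read 4 days later. Untreated controls went through at least three rounds of multiplication. IC50 came from linear regression of % growth versus untreated control, mean of three independent determinations.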

DU-145 = test: Concentration required to reduce proliferation of human prostate carcinoma (DU-145) cell line by 50% as determined by the MTT method; assay type: functional, cell-based; summary of the method: as §1
WIL2-NS = test: Concentration required to reduce proliferation of human splenic B-lymphoblastoid (Wil2-NS) cell line by 50% as determined by the MTT method; assay type: functional, cell-based
Summary of the method: (§2)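 Leukemia/lymphoma cells grown in RPMI 1640 with 10% FCS, 37 °C, humidified 5% CO2. Compounds were dissolved in DMSO (200 μM initial) and serially diluted in medium. Exponentially growing cells were resuspended at 1×10^5 cells/mL with the drug dilutions. Viability was read by MTT after 96 h at 37 °C. Growth was taken as % of untreated controls, and IC50 came from linear regression. Values are the mean of three independent determinations.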

SK-MEL-28 = test: Concentration required to reduce proliferation of human melanoma (SKMEL-28) cell line by 50% as determined by the MTT method; assay type: functional, cell-based; summary of the method: as §1
HepG2 = test: Concentration required to reduce proliferation of human hepatocellular carcinoma (HepG-2) cell line by 50% as determined by the MTT method; assay type: functional, cell-based; summary of the method: as §1
CCRF-SB = test: Concentration required to reduce proliferation of human acute B-lymphoblastic (CCRF-SB) cell line by 50% as determined by the MTT method; assay type: functional, cell-based; summary of the method: as §2
CCRF-CEM = test: Concentration required to reduce proliferation of CD4+ human acuteT-lymphoblastic leukemia (CCRF-CEM) cell line by 50% as determined by the MTT method; assay type: functional, cell-based; summary of the method: as §2
MT4 = test: Concentration required to reduce proliferation of CD4+ human acute T-lymphoblastic leukemia (MT-4) cell line by 50% as determined by the MTT method; assay type: functional, cell-based; summary of the method: as §2
MCF7 = test: Concentration required to reduce proliferation of human breast adenocarcinoma (MCF-7) cell line by 50% as determined by the MTT method; assay type: functional, cell-based; summary of the method: as §1
KB [1] = test: Concentration required to reduce proliferation of KB subclones passaged in the presence of vincristine 0.02 uM (KBV20C) cell line by 50% as determined by the MTT method; conditions: Homo sapiens
KB [2] = test: Concentration required to reduce proliferation of KB subclones passaged in the presence of etoposide 7 uM (KB7D) cell line by 50% as determined by the MTT method; assay type: functional, cell-based; conditions: Homo sapiens
Summary of the method: (§3)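 Adherent cultures were seeded at 5×10^4 cells/mL, attached for 16 h, then exposed to serial drug dilutions. MTT viability was read after 4 days, with controls completing at least three doublings. IC50 came from linear regression, mean ±SD of three independent determinations.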

KB [3] = test: Concentration required to reduce proliferation of KB human nasopharyngeal carcinoma (KBWT) cell line by 50% as determined by the MTT method; assay type: functional, cell-based; summary of the method: as §3
KB [4] = test: Concentration required to reduce proliferation of KB subclones passaged in the presence of doxorubicin 0.09 uM (KBMDR) cell line by 50% as determined by the MTT method; assay type: functional, cell-based; conditions: Homo sapiens; summary of the method: as §3
CRL-7065 cell line = test: Concentration required to reduce proliferation of human foreskin fibroblasts (CRL7065) cell line by 50% as determined by the MTT method; assay type: functional, cell-based; summary of the method: as §1

Structure (SMILES)	pIC50 (SK-MES-1)	pIC50 (DU-145)	pIC50 (SK-MEL-28)	pIC50 (HepG2)	pIC50 (CCRF-SB)	pIC50 (CCRF-CEM)	pIC50 (MCF7)	pIC50 (KB [1])	pIC50 (KB [2])	pIC50 (KB [3])	pIC50 (KB [4])	pIC50 (WIL2-NS)	pIC50 (MT4)	pIC50 (CRL-7065 cell line)
Cc1c2oc3c(C)ccc(C(=O)N[C@@H]4C(=O)N[C@H](C(C)C)C(=O)N5CCC[C@H]5C(=O)N(C)CC(=O)N(C)[C@@H](C(C)C)C(=O)O[C@@H]4C)c3nc-2c(C(=O)N[C@@H]2C(=O)N[C@H](C(C)C)C(=O)N3CCC[C@H]3C(=O)N(C)CC(=O)N(C)[C@@H](C(C)C)C(=O)O[C@@H]2C)c(N)c1=O [DACTINOMYCIN] (I: T[dV]P[Sar][NMeV] / II: T[dV]P[Sar][NMeV]; ester I:1-I:C, II:1-II:C; linker I:N-II:N via Actinocin(1to9))	–	–	–	–	–	–	–	7.30	6.70	8.40	6.70	–	–	–
CCOC(=O)C1=CC2C(=O)c3cccnc3C(=O)C2C(c2ccc(N(C)C)cc2)=N1 (configuration not stated)	5.74	5.72	5.72	5.66	5.66	5.64	5.80	–	–	–	–	5.60	5.70	–
CCOC(=O)C1=CC2C(=O)c3cccnc3C(=O)C2C(c2ccc(OC)cc2)=N1 (configuration not stated)	5.92	5.82	6.00	5.70	6.05	5.82	6.05	–	–	–	–	5.68	6.00	5.82
CCOC(=O)C1=CC2C(=O)c3ncccc3C(=O)C2C(c2ccc(C)cc2)=N1 (configuration not stated)	6.00	6.00	6.70	6.05	7.05	7.70	6.00	–	–	–	–	7.52	6.52	7.15
CC[C@]1(O)C[C@H]2CN(CCc3c([nH]c4ccccc34)[C@@](C(=O)OC)(c3cc4c(cc3OC)N(C=O)[C@H]3[C@@](O)(C(=O)OC)[C@H](OC(C)=O)[C@]5(CC)C=CCN6CC[C@]43[C@@H]65)C2)C1 [VINCRISTINE]	–	–	–	–	–	–	–	6.70	–	8.40	6.00	–	–	–
CCOC(=O)C1=CC2C(=O)c3cccnc3C(=O)C2C(c2ccc(Cl)cc2)=N1 (configuration not stated)	6.30	5.82	6.10	5.70	6.15	6.10	6.30	–	–	–	–	5.70	6.15	6.05
CCOC(=O)C1(N)CSC2=C1C(=O)c1ncccc1C2=O (configuration not stated)	7.00	7.10	6.70	6.22	8.00	7.15	6.70	–	–	–	–	7.22	7.70	7.05
CCOC(=O)C1=CC2C(=O)c3ncccc3C(=O)C2C(c2ccc(N(C)C)cc2)=N1 (configuration not stated)	6.00	6.00	6.05	6.05	6.05	5.92	6.00	–	–	–	–	5.85	6.05	–
CCOC(=O)C1=CC2C(=O)c3cccnc3C(=O)C2C(c2ccc(C)cc2)=N1 (configuration not stated)	5.92	5.72	5.89	5.72	6.00	6.00	5.80	–	–	–	–	5.60	6.00	–
CCOC(=O)C1(N)CSC2=C1C(=O)c1cccnc1C2=O (configuration not stated)	6.05	5.92	5.96	6.30	6.22	5.70	6.30	–	–	–	–	5.51	6.30	5.77
CCOC(=O)C1=CC2C(=O)c3cccnc3C(=O)C2C(c2ccc(Br)cc2)=N1 (configuration not stated)	6.30	5.89	6.05	5.64	6.10	5.89	6.22	–	–	–	–	5.68	6.15	5.89
CCOC(=O)C1=CC2C(=O)c3ncccc3C(=O)C2C(c2ccc([N+](=O)[O-])cc2)=N1 (configuration not stated)	8.00	8.00	9.00	7.15	8.70	7.30	7.10	6.70	6.40	7.10	6.52	9.00	9.00	–
CCOC(=O)C1=CC2C(=O)c3ncccc3C(=O)C2C(c2ccc(Cl)cc2)=N1 (configuration not stated)	7.30	7.52	6.70	6.40	8.15	6.82	6.52	–	–	–	–	8.00	8.22	7.40

The next lines start with results.

pIC50 (SK-MES-1)	pIC50 (DU-145)	pIC50 (SK-MEL-28)	pIC50 (HepG2)	pIC50 (CCRF-SB)	pIC50 (CCRF-CEM)	pIC50 (MCF7)	pIC50 (KB [1])	pIC50 (KB [2])	pIC50 (KB [3])	pIC50 (KB [4])	Structure (SMILES)	pIC50 (WIL2-NS)	pIC50 (MT4)	pIC50 (CRL-7065 cell line)
6.30	5.82	6.10	5.70	8.00	6.70	6.30	–	–	–	–	CCOC(=O)C1=CC2C(=O)c3ncccc3C(=O)C2C(c2ccccc2)=N1 (configuration not stated)	7.70	7.82	–
–	–	–	–	–	–	–	5.62	< 4.70	6.10	< 4.70	COc1cc([C@@H]2c3cc4c(cc3[C@@H](O[C@@H]3O[C@@H]5CO[C@@H](C)O[C@H]5[C@H](O)[C@H]3O)[C@H]3COC(=O)[C@H]23)OCO4)cc(OC)c1O [ETOPOSIDE]	–	–	–
7.10	7.00	6.70	6.30	7.82	6.64	6.70	–	–	–	–	CCOC(=O)C1=CC2C(=O)c3cccnc3C(=O)C2C(c2ccc([N+](=O)[O-])cc2)=N1 (configuration not stated)	7.52	8.00	–
5.80	5.82	6.52	6.00	7.00	7.00	5.82	–	–	–	–	CCOC(=O)C1=CC2C(=O)c3ncccc3C(=O)C2C(c2ccc(OC)cc2)=N1 (configuration not stated)	7.05	6.40	–
6.52	6.00	6.10	6.00	6.22	6.15	6.52	–	–	–	–	CCOC(=O)C1=CC2C(=O)c3cccnc3C(=O)C2C(c2ccccc2)=N1 (configuration not stated)	6.00	6.15	–
7.05	7.30	6.70	6.52	8.00	6.70	6.70	–	–	–	–	CCOC(=O)C1=CC2C(=O)c3ncccc3C(=O)C2C(c2ccc(Br)cc2)=N1 (configuration not stated)	7.70	8.00	7.30
